Tests used:
[1] = system: NCI-H292; experiment: Cytotoxicity against human NCI-H292 cells assessed as inhibition of cell viability at 25 ug/ml after 72 hrs by MTT assay relative to control; assay type: functional; details: NCI-H292, 72 h
In short: (§1)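 Single-concentration MTT screen at 25 µg/mL for 72 h. Seeding was 3 x 10^5 cells/mL (HL-60, K562) or 1 x 10^5 cells/mL (adherent), with 24 h preincubation. MTT was added for the final 3 h, formazan dissolved in DMSO and absorbance read at 560 nm. Results are given as percent inhibition ± SD.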

[2] = system: K562; experiment: Cytotoxicity against human K562 cells assessed as inhibition of cell viability at 25 ug/ml after 72 hrs by MTT assay relative to control; assay type: functional; details: K562, 72 h; in short: as §1
[3] = system: HEp-2; experiment: Cytotoxicity against human Hep2 cells assessed as inhibition of cell viability at 25 ug/ml after 72 hrs by MTT assay relative to control; assay type: functional; details: HEp-2, 72 h; in short: as §1
[4] = system: HL-60; experiment: Cytotoxicity against human HL60 cells assessed as inhibition of cell viability at 25 ug/ml after 72 hrs by MTT assay relative to control; assay type: functional; details: HL-60, 72 h; in short: as §1
[5] = system: HT-29; experiment: Cytotoxicity against human HT-29 cells assessed as inhibition of cell viability at 25 ug/ml after 72 hrs by MTT assay relative to control; assay type: functional; details: HT-29, 72 h; in short: as §1
[6] = system: HL-60; experiment: Cytotoxicity against human HL60 cells assessed as inhibition of cell viability after 72 hrs by MTT assay; assay type: functional, cell-based; details: HL-60, 72 h
In short: (§2)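 MTT assay. Leukaemic lines were seeded at 3 x 10^5 cells/mL and adherent lines at 1 x 10^5 cells/mL, then preincubated 24 h. Compounds were added at 0.098–25.0 µg/mL for 72 h, with MTT for the last 3 h. Formazan was dissolved in DMSO and read at 560 nm. IC50 came from regression; triplicate, two independent experiments.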

[7] = system: HEp-2; experiment: Cytotoxicity against human Hep2 cells assessed as inhibition of cell viability after 72 hrs by MTT assay; assay type: functional, cell-based; details: HEp-2, 72 h; in short: as §2
[8] = system: PBMC; experiment: Cytotoxicity against human PBMC cells assessed as inhibition of cell viability after 72 hrs by alamar blue assay; assay type: cell-based
In short: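 PBMC from healthy donors were grown in RPMI-1640 with 20% FBS and 2% phytohaemagglutinin, then plated at 10^6 cells/mL. After 24 h, compounds (0.048–25 µg/mL, in DMSO) were added for 72 h. Resazurin was added for the final 24 h and absorbance read at 570 and 595 nm as percent of control.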

[9] = system: K562; experiment: Cytotoxicity against human K562 cells assessed as inhibition of cell viability after 72 hrs by MTT assay; assay type: functional, cell-based; details: K562, 72 h; in short: as §2
[10] = system: Erythrocyte; experiment: Hemolytic activity in human erythrocytes after 1 hr by spectrophotometric method; assay type: ADME, cell-based
In short: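 Human erythrocytes as a 2% suspension in 0.85% NaCl with 10 mM CaCl2 were exposed to 0.78–250 µg/mL for 1 h at room temperature. After centrifugation, released haemoglobin in the supernatant was read at 540 nm. Triton X-100 (1%) served as positive control; EC50 is the concentration giving 50% haemolysis.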

[11] = system: NCI-H292; experiment: Cytotoxicity against human NCI-H292 cells assessed as inhibition of cell viability after 72 hrs by MTT assay; assay type: functional, cell-based; details: NCI-H292, 72 h; in short: as §2
[12] = system: HT-29; experiment: Cytotoxicity against human HT-29 cells assessed as inhibition of cell viability after 72 hrs by MTT assay; assay type: functional, cell-based; details: HT-29, 72 h; in short: as §2
[13] = system: K562; experiment: Cell cycle arrest in human K562 cells assessed as accumulation at G1-phase at 0.2 uM after 48 hrs by flow cytometry (reference value: 45.54 +/- 1.34%); assay type: functional
In short: (§3)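 K562 cells seeded at 3 x 10^5 cells/mL in RPMI-1640 and exposed 48 h at 37 °C, 5% CO2. Cells were stained with propidium iodide (Guava cell cycle kit) and 5,000 events acquired by flow cytometry. Vehicle control was 0.1% DMSO. Two independent experiments, each in triplicate.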

[14] = system: K562; experiment: Induction of mitochondrial membrane potential depolarization in human K562 cells at 0.5 uM after 48 hrs by Rho-123 staining based flow cytometry (reference value: 12.24 +/- 0.61%); assay type: functional
[15] = system: K562; experiment: Cell cycle arrest in human K562 cells assessed as accumulation at G2/M-phase at 0.2 uM after 48 hrs by flow cytometry (reference value: 35.97 +/- 1.94%); assay type: functional; in short: as §3
[16] = system: K562; experiment: Cell cycle arrest in human K562 cells assessed as accumulation at S-phase at 0.2 uM after 48 hrs by flow cytometry (reference value: 17.39 +/- 0.84%); assay type: functional; in short: as §3
[17] = system: K562; experiment: Induction of DNA damage in human K562 cells at 0.5 uM after 48 hrs by propidium iodide staining based flow cytometry (reference value: 3.62 +/- 0.37%); assay type: functional
[18] = system: K562; experiment: Cytotoxicity against human K562 cells assessed as inhibition of cell viability after 24 hrs by MTT assay; assay type: functional, cell-based; details: K562, 24 h
In short: (§4)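 K562 cells (3 x 10^5 cells/mL, RPMI-1640 with 10% FBS) were treated with serial dilutions for 24 or 48 h. Viability was read by MTT (absorbance at 560 nm after DMSO solubilisation), and IC50 was obtained by regression.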

[19] = Selectivity index, ratio of IC50 for human PBMC to IC50 for human K562 cells; assay type: toxicity; details: human PBMC and human K562 cells, read-out: Ratio IC50
In short: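 Ratio of IC50 in PBMC (Alamar blue, 72 h) to IC50 in K562 cells (MTT, 72 h), calculated as SI = IC50(PBMC)/IC50(K562).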

[20] = system: K562; experiment: Cytotoxicity against human K562 cells assessed as inhibition of cell viability by MTT assay; assay type: functional, cell-based; details: TDE = time-dependent effect
[21] = system: K562; experiment: Cytotoxicity against human K562 cells assessed as inhibition of cell viability after 48 hrs by MTT assay; assay type: functional, cell-based; details: K562, 48 h; in short: as §4

| Structure (SMILES) | inhibition at 25 µg/mL [1] | inhibition at 25 µg/mL [2] | inhibition at 25 µg/mL [3] | inhibition at 25 µg/mL [4] | inhibition at 25 µg/mL [5] | IC50 [6] | IC50 [7] | IC50 [8] | IC50 [9] | EC50 [10] | IC50 [11] | IC50 [12] | other results |
| --- | --- | --- | --- | --- | --- | --- | --- | --- | --- | --- | --- | --- | --- |
| Cc1sc(N/N=C/c2ccc(C(F)(F)F)cc2)nc1-c1ccccc1 | 60.9% | 25% | 29.5% | 30.9% | 46.2% |  |  |  |  |  |  |  |  |
| Cn1c(-c2ccc([N+](=O)[O-])cc2)cs/c1=N/N=C/c1ccc(C(F)(F)F)cc1 | 44.1% | 59.8% | 84.8% | 83.2% | 75.1% | 11.8 µM | 26.4 µM | 140 µM | > 61.4 µM | > 250 µg/mL | > 61.4 µM | 47.8 µM |  |
| FC(F)(F)c1ccc(/C=N/N=c2/scc(-c3ccc(Cl)cc3Cl)n2-c2ccccc2)cc1 | 38.5% |  |  | 14.4% |  |  |  |  |  |  |  |  |  |
| FC(F)(F)c1ccc(/C=N/NC(=S)Nc2ccccc2)cc1 | 58.4% | 71.2% | 63.6% | 37.7% | 74.7% |  |  |  |  |  |  |  |  |
| CNC(=S)N/N=C/c1ccc(C(F)(F)F)cc1 | 93.3% | 82.6% | 88.1% | 94.6% | 88.7% | 17.2 µM | 12.6 µM | 93.3 µM | 13.2 µM | > 250 µg/mL | 20.8 µM | 5.06 µM |  |
| O=[N+]([O-])c1cccc(-c2csc(N/N=C/c3ccc(C(F)(F)F)cc3)n2)c1 | 75.1% | 75.5% | 84.3% | 77.4% | 79.4% | 29.3 µM | 34.2 µM | 151 µM | 10.2 µM | > 250 µg/mL | 22.8 µM | 23.9 µM |  |
| O=[N+]([O-])c1ccc(-c2csc(N/N=C/c3ccc(C(F)(F)F)cc3)n2)cc1 | 96.3% | 87.2% | 90% | 80.2% | 59.3% | 11.5 µM | 27.3 µM | 53.2 µM | 16.9 µM | > 250 µg/mL | 7.41 µM | > 63.6 µM |  |
| Cn1c(-c2ccc(Cl)cc2Cl)cs/c1=N/N=C/c1ccc(C(F)(F)F)cc1 | 35.7% | 69.7% | 33.5% | 43.5% | 52.7% |  |  |  |  |  |  |  |  |
| COc1cccc2c1C(=O)c1c(O)c3c(c(O)c1C2=O)C[C@@](O)(C(=O)CO)C[C@@H]3O[C@H]1C[C@H](N)[C@H](O)[C@H](C)O1 [DOXORUBICIN] |  |  |  |  |  | 0.19 µM | 1.21 µM | 0.38 µM | 1.38 µM |  | 0.19 µM | 0.69 µM | Activity [13]: 9.53%; Activity [14]: 23.6%; Activity [15]: 81.29%; Activity [16]: 10.67%; Activity [17]: 19.69% |
| Fc1ccc(-c2csc(N/N=C/c3ccc(C(F)(F)F)cc3)n2)cc1 | 78.8% | 61.6% | 62.6% | 58.1% | 70.1% |  |  |  |  |  |  |  |  |
| COc1ccc(-c2cs/c(=N/N=C/c3ccc(C(F)(F)F)cc3)n2-c2ccccc2)cc1 | 66.3% | 59.2% | 81.8% | 36.7% | 58.5% |  |  |  |  |  |  |  |  |
| FC(F)(F)c1ccc(/C=N/Nc2nc(-c3ccc(Br)cc3)cs2)cc1 | 64.2% | 25% | 17.1% | 46.7% | 67.4% |  |  |  |  |  |  |  |  |
| FC(F)(F)c1ccc(/C=N/N=c2/scc(-c3ccc(Cl)cc3)n2-c2ccccc2)cc1 | 87.8% | 59% | 58.7% | 28.4% | 82.2% |  |  |  |  |  |  |  |  |
| FC(F)(F)c1ccc(/C=N/Nc2nc(-c3ccccc3)cs2)cc1 | 49.8% |  | 34.7% | 40.6% |  |  |  |  |  |  |  |  |  |
| COc1ccc(-c2csc(N/N=C/c3ccc(C(F)(F)F)cc3)n2)cc1 | 68.5% | 61.5% | 78.2% | 89.1% | 76.2% | 3.67 µM | 11.3 µM | 130 µM | > 66.2 µM | > 250 µg/mL | > 66.2 µM | 22.7 µM |  |
| Fc1ccc(-c2cs/c(=N/N=C/c3ccc(C(F)(F)F)cc3)n2-c2ccccc2)cc1 | 41.8% | 59.1% | 22% | 26.2% | 74.6% |  |  |  |  |  |  |  |  |
| FC(F)(F)c1ccc(/C=N/Nc2nc(-c3cccc4ccccc34)cs2)cc1 | 35.7% | 44.9% | 28.5% | 39.1% | 45.8% |  |  |  |  |  |  |  |  |
| Cc1ccc(-c2csc(N/N=C/c3ccc(C(F)(F)F)cc3)n2)cc1 | 62.3% | 20.9% | 59.9% | 45.2% | 42.7% |  |  |  |  |  |  |  |  |
| N=C(S)N/N=C/c1ccc(C(F)(F)F)cc1 | 89.5% | 87.2% | 91.8% | 95.3% | 85.4% | 12.7 µM | 6.27 µM | 80.2 µM | 6.42 µM | > 250 µg/mL | 10.8 µM | 9.02 µM | IC50 [18]: > 101 µM; selectivity ratio [19]: 12.5; Activity [20]: Tde; IC50 [21]: 34 µM |
| FC(F)(F)c1ccc(/C=N/Nc2nc(-c3ccc(Cl)c(Cl)c3)cs2)cc1 | 98.2% | 47.8% | 83.5% | 96.4% | 84% | 4.23 µM | 10.4 µM | 65.6 µM | > 60.1 µM | > 250 µg/mL | 6.57 µM | 12.2 µM |  |
| FC(F)(F)c1ccc(/C=N/Nc2nc(-c3ccc(Cl)cc3)cs2)cc1 | 67.7% | 50.5% | 33% | 61.4% | 40.1% |  |  |  |  |  |  |  |  |
| COc1ccc(-c2cs/c(=N/N=C/c3ccc(C(F)(F)F)cc3)n2C)cc1 | 68.3% | 50.4% | 53.7% | 67.8% | 62.5% |  |  |  |  |  |  |  |  |
